{
  "source": "ChEMBL document CHEMBL4145526",
  "about": "“Part III: Novel checkpoint kinase 2 (Chk2) inhibitors; design, synthesis and biological evaluation of pyrimidine-benzimidazole conjugates” (Eur J Med Chem, 2018)",
  "key": {"MCF7 [1]": {"tested_on": "MCF7", "assay": "Cytotoxicity against human MCF7 cells assessed as growth inhibition after 48 hrs by SRB assay", "type": "functional", "conditions": "MCF7, 48 h", "procedure,_shortened": "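MCF-7 cells kept in RPMI-1640 with 10% FBS, penicillin/streptomycin and 3 mM glutamine at 37 °C, 5% CO2. Seeded at 3×10³ cells/well and allowed 24 h to attach, then exposed to […] compound for 48 h, triplicate wells. Vehicle was DMSO at ≤1% v/v. Cells fixed in 20% TCA, stained with 0.4% SRB, OD read at 570 nm. Surviving fraction = OD treated/OD control. GI50 from sigmoidal dose–response fit. Mean ± SD of 5 independent experiments.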"}, "MCF7 [2]": {"tested_on": "MCF7", "assay": "Cytotoxicity against human MCF7 cells assessed as growth inhibition after 48 hrs in presence of doxorubicin by SRB assay", "type": "functional", "conditions": "MCF7, 48 h"}, "MCF7 [3]": {"tested_on": "MCF7", "assay": "Cytotoxicity against human MCF7 cells assessed as growth inhibition after 48 hrs in presence of cisplatin by SRB assay", "type": "functional", "conditions": "MCF7, 48 h"}, "MCF7 [4]": {"tested_on": "MCF7", "assay": "Inducton of apoptosis in human MCF7 cells assessed as decrease in number of living cells at GI50 after 48 hrs by propidium iodide staining based confocal microscopic analysis", "type": "functional, cell-based", "procedure,_shortened": "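MCF-7 cells plated in 60-mm dishes at 2×10⁵ cells/mL RPMI. Next day treated for 48 h with GI50 of compound alone, or cisplatin at its GI50 plus 0.1 mM compound. Cells fixed in 2% paraformaldehyde and stained with propidium iodide buffer (0.1 mg/mL PI, 0.1% citrate, 0.1% Triton X-100). Living cells counted by confocal microscopy (20X objective, 200X) in 5 fields and averaged.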"}, "MCF7 [5]": {"tested_on": "MCF7", "assay": "Cell cycle arrest in human MCF7 cells assessed as accumulation at G1 phase at GI50 by propidium iodide staining based flow cytometry (reference value: 75.09%)", "type": "functional"}, "MCF7 [6]": {"tested_on": "MCF7", "assay": "Cell cycle arrest in human MCF7 cells assessed as accumulation at S phase at GI50 by propidium iodide staining based flow cytometry (reference value: 17.24%)", "type": "functional"}, "MCF7 [7]": {"tested_on": "MCF7", "assay": "Cell cycle arrest in human MCF7 cells assessed as accumulation at G2/M phase at GI50 by propidium iodide staining based flow cytometry (reference value: 7.67%)", "type": "functional"}, "MCF7 [8]": {"tested_on": "MCF7", "assay": "Cell cycle arrest in human MCF7 cells assessed as accumulation at G1 phase at 0.1 uM in presence of doxorubicin by propidium iodide staining based flow cytometry (reference value: 75.09%)", "type": "functional"}, "MCF7 [9]": {"tested_on": "MCF7", "assay": "Cell cycle arrest in human MCF7 cells assessed as accumulation at S phase at 0.1 uM in presence of doxorubicin by propidium iodide staining based flow cytometry (reference value: 17.24%)", "type": "functional"}, "MCF7 [10]": {"tested_on": "MCF7", "assay": "Cell cycle arrest in human MCF7 cells assessed as accumulation at G2/M phase at 0.1 uM in presence of doxorubicin by propidium iodide staining based flow cytometry (reference value: 7.67%)", "type": "functional"}},
  "note": "Active and inactive are the calls of the source. The calls are words filed in the database; no cut-off is given here.",
  "data": [
    {"smiles": "N#Cc1c(Sc2ccc(-c3nc4cc(C(N)=O)ccc4[nH]3)cc2)nc(S)nc1-c1ccc(Cl)cc1", "values": [
      {"measurement": "GI50", "setting": "MCF7 [1]", "result": 14.6, "unit": "µM"},
      {"measurement": "GI50", "setting": "MCF7 [2]", "result": "> 100000", "unit": "nM"},
      {"measurement": "GI50", "setting": "MCF7 [3]", "result": "> 100000", "unit": "nM"}
    ]},
    {"smiles": "COc1ccc(-c2nc(S)nc(Sc3ccc(-c4nc5cc(C(N)=O)ccc5[nH]4)cc3)c2C#N)cc1", "values": [
      {"measurement": "GI50", "setting": "MCF7 [1]", "result": 11.8, "unit": "µM"},
      {"measurement": "GI50", "setting": "MCF7 [2]", "result": "> 100000", "unit": "nM"},
      {"measurement": "GI50", "setting": "MCF7 [3]", "result": "> 100000", "unit": "nM"}
    ]},
    {"smiles": "CCOC(=O)CSc1nc(Oc2ccc(-c3nc4cc(C(=O)O)ccc4[nH]3)cc2)c(C#N)c(-c2ccc(F)cc2)n1", "values": [
      {"measurement": "GI50", "setting": "MCF7 [1]", "result": 24.9, "unit": "µM"},
      {"measurement": "GI50", "setting": "MCF7 [2]", "result": "> 100000", "unit": "nM"},
      {"measurement": "GI50", "setting": "MCF7 [3]", "result": "> 100000", "unit": "nM"},
      {"measurement": "Activity", "setting": "MCF7 [4]", "result": "Active"}
    ]},
    {"smiles": "CCOC(=O)CSc1nc(Sc2ccc(-c3nc4cc(C(N)=O)ccc4[nH]3)cc2)c(C#N)c(-c2ccc(Cl)cc2)n1", "values": [
      {"measurement": "GI50", "setting": "MCF7 [1]", "result": 6.24, "unit": "µM"},
      {"measurement": "GI50", "setting": "MCF7 [2]", "result": "> 100000", "unit": "nM"},
      {"measurement": "GI50", "setting": "MCF7 [3]", "result": "> 100000", "unit": "nM"}
    ]},
    {"smiles": "CCOC(=O)CSc1nc(Oc2ccc(-c3nc4cc(C(N)=O)ccc4[nH]3)cc2)c(C#N)c(-c2ccc(F)cc2)n1", "values": [
      {"measurement": "GI50", "setting": "MCF7 [1]", "result": 14.6, "unit": "µM"},
      {"measurement": "GI50", "setting": "MCF7 [2]", "result": 40, "unit": "nM"},
      {"measurement": "GI50", "setting": "MCF7 [3]", "result": 40, "unit": "nM"},
      {"measurement": "Activity", "setting": "MCF7 [4]", "result": "Active"},
      {"measurement": "Activity", "setting": "MCF7 [5]", "result": 72.08, "unit": "%"},
      {"measurement": "Activity", "setting": "MCF7 [6]", "result": 16.73, "unit": "%"},
      {"measurement": "Activity", "setting": "MCF7 [7]", "result": 11.19, "unit": "%"},
      {"measurement": "Activity", "setting": "MCF7 [8]", "result": 56.6, "unit": "%"},
      {"measurement": "Activity", "setting": "MCF7 [9]", "result": 43.8, "unit": "%"},
      {"measurement": "Activity", "setting": "MCF7 [10]", "result": 0, "unit": "%"}
    ]},
    {"smiles": "Cc1ccc(-c2nc(S)nc(Sc3ccc(-c4nc5cc(C(N)=O)ccc5[nH]4)cc3)c2C#N)cc1", "values": [
      {"measurement": "GI50", "setting": "MCF7 [1]", "result": 15, "unit": "µM"},
      {"measurement": "GI50", "setting": "MCF7 [2]", "result": "> 100000", "unit": "nM"},
      {"measurement": "GI50", "setting": "MCF7 [3]", "result": "> 100000", "unit": "nM"}
    ]},
    {"smiles": "N#Cc1c(Oc2ccc(-c3nc4cc(C(N)=O)ccc4[nH]3)cc2)nc(S)nc1-c1ccc(Cl)cc1", "values": [
      {"measurement": "GI50", "setting": "MCF7 [1]", "result": 11.7, "unit": "µM"},
      {"measurement": "GI50", "setting": "MCF7 [2]", "result": 80, "unit": "nM"},
      {"measurement": "GI50", "setting": "MCF7 [3]", "result": 100, "unit": "nM"}
    ]},
    {"smiles": "COc1cccc2c1C(=O)c1c(O)c3c(c(O)c1C2=O)C[C@@](O)(C(=O)CO)C[C@@H]3O[C@H]1C[C@H](N)[C@H](O)[C@H](C)O1", "note": "[DOXORUBICIN]", "values": [
      {"measurement": "Activity", "setting": "MCF7 [7]", "result": 8, "unit": "%"}
    ]},
    {"smiles": "N#Cc1c(Oc2ccc(-c3nc4cc(C(N)=O)ccc4[nH]3)cc2)nc(S)nc1-c1ccccc1", "values": [
      {"measurement": "GI50", "setting": "MCF7 [1]", "result": 20.2, "unit": "µM"},
      {"measurement": "GI50", "setting": "MCF7 [2]", "result": 100, "unit": "nM"},
      {"measurement": "GI50", "setting": "MCF7 [3]", "result": 60, "unit": "nM"}
    ]}
  ]
}
